Compound activity as filed in PubChem BioAssay.
DENV2 CPE: inhibitors of DENV2 cytopathic effect, primary screen, cell-based, plate reader, single concentration; DENV2-infected cells, cytopathic effect rescue; CPE inhibition, % at 9.99 µM; 1.7% of 350,000 active; in the data active = CPE inhibition above about 20%, passing the limit was not always enough; inconclusive = no clear call, values can overlap the other calls; tested in BHK-21 cells
Xi reactivation: activators of inactive X chromosome reactivation, primary screen, imaging, XiGFP fibroblasts, GFP high-content imaging, set 2 | XiGFP mouse fibroblasts, % GFP-positive cells imaging, 3 d; cells co-treated with 5-aza-dC sensitizer; scaled so ellipticine positive control = 100% | activation, % at 7.58 µM | 0.055% of 360,000 active | AID 743238, 2013;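 active = mean normalized replicate activation at least 10% and every replicate at or above 10%; inconclusive = only one of the two criteria met; inactive = mean below 10% and not all replicates reach 10%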
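Assay system: SV40-immortalized XiGFP fibroblast cells, line 68-5-11; buffer or medium: DMEM plus 5-aza-dC sensitizer; compound: one concentration, pinned; timing: compounds 3 days, fix/stain 15 min at room temperature; benchmarks: positive control ellipticine, 6 µM final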
C2C12 statin: suppressors of statin myotoxicity in C2C12 myotubes, primary screen, cell-based, single point, plate reader | C2C12 myotubes + simvastatin, ATP luminescence, 48 h; scaled: DMSO 0, geranylgeraniol control 100 | rescue of ATP level, % at 7.49 µM | 0.78% of 330,000 active;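 active = mean ATP rescue above about 67%, or every replicate alone reaching that limit, limit read from the data, passing the limit was not always enough; inconclusive = no clear call, values can overlap the other calls; inactive = mean under the limit and some replicate under it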;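 note: myotubes were challenged with 10 µM simvastatin during compound exposure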
PglD inh: C. jejuni PglD acetyltransferase inhibitors, primary screen, biochemical, DTNB colorimetric, single point; UDP-N-acetylbacillosamine N-acetyltransferase PglD (Campylobacter jejuni); purified PglD enzyme, DTNB colorimetric CoA detection; inhibition, % at 12.5 µM; 0.098% of 360,000 active; in the data active = inhibition above about 16%, passing the limit was not always enough; inconclusive = no clear call, values can overlap the other calls
FGF22 binding: binders of human FGF22 protein, primary screen, FGF22 synaptogenesis inhibitor project, biophysical, thermal shift, single point | 1.5% of 340,000 active | recombinant FGF22 thermal shift, SYPRO orange fluorescence; percent of sucrose octasulfate shift, DMSO zero | Fibroblast growth factor 22 (Homo sapiens), Q9HCT0 | AID 651658, 2012 | activity (Tm shift, normalised), % at 9.99 µM;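 active = mean Tm shift, scaled 0 neutral to 100 positive control, at about 1.3% or above, every replicate too, limit read from the data; inconclusive = no clear call, values can overlap the other calls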
Target sequence (Q9HCT0 whole entry, looked up): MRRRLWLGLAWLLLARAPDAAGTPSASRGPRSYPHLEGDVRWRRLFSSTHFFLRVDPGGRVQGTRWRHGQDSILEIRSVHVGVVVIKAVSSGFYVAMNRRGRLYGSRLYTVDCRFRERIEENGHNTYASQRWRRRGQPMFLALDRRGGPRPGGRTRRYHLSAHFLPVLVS
E-sel inducer: E-selectin induction in HUVECs, primary screen, imaging, HUVEC, immunofluorescence imaging, single point; activation, % at 7.58 µM; 0.37% of 260,000 active; P16581; normalized: neutral wells 0, TNF-alpha wells 100;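 active = mean E-selectin-positive cell signal at least 10% of the positive control, reached in at least 60% of replicates, without over 20% cell loss; inconclusive = no rule given, readout overlaps actives, possibly toxicity-flagged; inactive = the rest, including those meeting only one limit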
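Assay system: HUVEC, human umbilical vein endothelial cells / Amount: 3,000 HUVEC/well / Controls: TNF-alpha positive control, DMSO neutral control / Compound dosing: single concentration / Medium: EGM-2 over gelatin coat / Evaluation: percent E-selectin-positive cells / Signal: immunofluorescence imaging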
Hits are given with their value; – = inactive; ? = inconclusive; · = no result shown; ! = a repeat was not active. Hits are enriched below; roughly 3.3% of the tested compounds scored in any of these assays.

SMILES	DENV2 CPE	Xi reactivation	C2C12 statin	PglD inh	FGF22 binding	E-sel inducer
CCC(=O)N1[C@@H](CO)[C@@H](c2ccccc2)C12CN(Cc1cc(F)ccc1F)C2	–	–	·	·	–	–
Cc1noc(C)c1NC(=O)N(C)C[C@H]1OCCCC[C@H](C)Oc2ccc(NC(=O)NC(C)C)cc2C(=O)N([C@@H](C)CO)C[C@@H]1C	–	–	·	–	–	–
CCCNC(=O)C[C@@H]1CC[C@@H]2[C@@H](COc3ccc(NC(=O)c4ccc(C(F)(F)F)cc4)cc3C(=O)N2C)O1	·	–	–	·	·	–
NC1=NC(=O)C(=Cc2ccccc2)S1	30	–	·	·	–	–
Cc1noc(C)c1S(=O)(=O)Nc1cccc2c1O[C@H](CN(C)Cc1ccc3c(c1)OCO3)[C@H](C)CN([C@H](C)CO)C2=O	?	–	–	–	–	–
CC(=O)N(C)C[C@@H]1Oc2ncc(C#Cc3ccncc3)cc2C(=O)N([C@H](C)CO)C[C@@H]1C	–	–	–	–	·	–
CCN(CC)CCCNC(=O)c1cc2c(=O)n(CC)c3ccccc3c2s1	–	–	–	–	–	–
O=C(C[C@H]1CC[C@H]2[C@@H](COC[C@@H](O)CN2C(=O)Nc2ccc(Cl)c(Cl)c2)O1)NCc1ccc(Cl)c(Cl)c1	–	–	–	–	1.3	–
CCC(=O)N1CC2(C1)[C@H](c1ccc(-c3cccc(F)c3)cc1)[C@H](CO)N2CC1CC1	–	–	·	·	–	–
O=C1CCCn2cc(nn2)COC[C@H](Cc2ccccc2)N1	–	–	·	·	–	–
Cc1noc(C)c1S(=O)(=O)N(C)C[C@H]1Oc2ccc(NC(=O)C3CCCCC3)cc2CC(=O)N([C@@H](C)CO)C[C@@H]1C	–	–	–	–	–	–
CCc1nc(=O)c(-c2ccccc2)c(C)n1-c1ccccc1	–	–	–	–	–	43.3
O=C(NCC[C@@H]1CC[C@@H](NC(=O)C2CC2)[C@@H](CO)O1)c1cnccn1	–	–	–	–	–	–
CCOC(=O)C1CCCN(C(=S)Nc2ccc(S(=O)(=O)N3CCOCC3)cc2)C1 (configuration not stated)	–	–	–	–	42.9	–
COc1ccc2c(c1)OC[C@H]1[C@H]2N2C(=O)c3ccc(F)cc3NC(=O)[C@@]2(C)[C@H]1c1ccccc1	55	–	·	–	–	–
O=C(c1ccccc1)N1CC[C@@H]2[C@H]1c1cc(C#Cc3cccnc3)ccc1N[C@@H]2CO	–	–	–	–	–	–
COc1c(C)cc(C(=O)C2CCCN(Cc3ccc(Oc4ncccn4)cc3)C2)cc1C (configuration not stated)	–	–	–	–	–	·
COc1ccc(-c2ccc3c(c2)S(=O)(=O)c2cccc(C(=O)NCCOc4ccccc4Cl)c2C3=O)cc1OC	22	–	–	–	–	–
C[C@@H]1CN([C@H](C)CO)C(=O)c2cc(-c3cccnc3)cnc2O[C@H]1CN(C)C(=O)Nc1ccc(C(F)(F)F)cc1	–	–	–	–	–	–
COC(=O)CN1C(=O)N/C(=C/c2cc(Cl)c(OC)c(OC)c2)C1=O	–	–	–	–	–	–
COc1ccc(-c2ccc(C3[C@H]4CNC[C@@H]3N4C(=O)Nc3ccc4c(c3)OCO4)cc2)cc1 (some centres not stated)	24.6!	–	·	·	·	–
Cc1nc2ccc(C(=O)NC(C)(C)C)cn2c1N(C)C(=O)CCc1ccccc1	35	–	–	–	–	–
C[C@H]1CN([C@@H](C)CO)C(=O)c2cccc(NC(=O)Nc3ccc(C(F)(F)F)cc3)c2O[C@H]1CN(C)C(=O)Nc1ccc(C(F)(F)F)cc1	–	–	–	–	–	–
O=C(CSc1nc2ccccc2c(=O)n1-c1ccccc1F)NC1CC1	22	–	–	–	–	·
O=C(C[C@@H]1CC[C@H]2[C@@H](COC[C@@H](O)CN2Cc2cccc(Cl)c2)O1)N1CCOCC1	90	–	–	–	–	–
SMILES	DENV2 CPE	Xi reactivation	C2C12 statin	PglD inh	FGF22 binding	E-sel inducer
CC(=O)c1ccc(OCCCC(=O)Nc2cccc(S(=O)(=O)N3CCOCC3)c2)cc1	–	–	–	–	–	–
O=C1O/C(=C/C(=O)N2CCOCC2)c2ccccc21	·	·	74.5	–	·	·
CCn1c(C)cc2c(c1=O)C(c1ccncc1)C(C#N)=C(N)O2 (configuration not stated)	·	·	–	–	·	·
O=C(C[C@@H]1CC[C@@H](NC(=O)Nc2ccc(C(F)(F)F)cc2)[C@@H](CO)O1)NCCN1CCCC1	–	–	–	–	–	–
C[C@H](CO)N1C[C@H](C)[C@H](CN(C)C(=O)Nc2ccccc2)Oc2ncc(-c3cc4ccccc4o3)cc2C1=O	–	–	92	–	–	–
COc1ccc2[nH]cc(CCNS(=O)(=O)Cc3ccccc3)c2c1	–	–	–	–	43	·
C[C@@H]1CN([C@@H](C)CO)C(=O)c2cc(-c3cccc(F)c3)cnc2O[C@@H]1CN(C)C(=O)Nc1cc(F)ccc1F	26.1	–	–	–	–	–
CCOC(=O)C1CCN(CC(=O)N(CC(C)C)c2c(N)n(CC(C)C)c(=O)[nH]c2=O)CC1	–	–	·	·	44	·
COCC#Cc1ccc2c(c1)O[C@H](CN(C)CC1CCOCC1)[C@@H](C)CN([C@H](C)CO)S2(=O)=O	–	–	–	–	–	–
O=C(/C=C/c1ccccc1)Nc1cccnc1Oc1ccccc1F	–	–	94	–	–	–
COCC(=O)N1[C@H](CO)[C@@H](c2ccccc2)C12CN(C(=O)c1ccc(F)cc1)C2	–	–	·	·	–	–
CCOC(=O)c1cc(-c2ccccc2C)nn1Cc1cc(C)no1	32.0	–	–	–	–	–
COc1ccc2c3c([nH]c2c1)[C@H](CO)N(C(=O)C1CCCCC1)CC31CCN(Cc2nccs2)CC1	–	–	·	·	–	–
CCCN(C)C[C@@H]1Oc2cc(C#Cc3cccc(F)c3)ccc2S(=O)(=O)N([C@H](C)CO)C[C@@H]1C	–	–	–	–	–	–
Cc1ccc2c(c1)sc(=NC(=O)c1cccs1)n2C	·	–	·	·	43.1	·
COCC(=O)N(C)C[C@H]1Oc2ncc(-c3ccccc3OC)cc2C(=O)N([C@H](C)CO)C[C@@H]1C	–	–	–	–	–	–
Cc1ccc(NC(=O)c2nnn(-c3cccc(C(F)(F)F)c3)c2N)cc1	–	–	·	·	53	·
C/C(=N\NC(=O)c1ccc(CSc2nncn2C)cc1)c1cccs1	–	–	·	·	43	–
S=C(c1ccccc1)N1CCCc2ccccc21	·	–	–	–	·	·
NS(=O)(=O)c1ccc(NC(=O)CN2CCCCC2)cc1	·	·	·	–	·	·
C[C@@H]1CN([C@H](C)CO)C(=O)c2cccc(NS(=O)(=O)c3cn(C)cn3)c2O[C@H]1CN(C)C(=O)Nc1ccc2c(c1)OCO2	72	–	–	–	–	?
C[C@@H]1CN([C@@H](C)CO)C(=O)Cc2cc(NC(=O)Nc3ccc4c(c3)OCO4)ccc2O[C@H]1CN(C)Cc1ccc(Cl)c(Cl)c1	–	–	–	–	–	–
CN1[C@@H]2CN(S(C)(=O)=O)C[C@H]1C2c1ccc(-c2ccc(F)cc2)cc1 (some centres not stated)	·	–	·	·	·	·
